Shown are actives, neighbours in structure and some others; about 0.79% of the full set was active somewhere.
bIAP act: bovine intestinal alkaline phosphatase activators, primary screen, biochemical, bovine IAP, CDP-star luminescence; alkaline phosphatase, intestinal [Bos taurus]; purified bovine IAP, 30 min; hits give high values; fold of DMSO-control signal, blank-subtracted; activation factor at 20 µM; 200,000 compounds, 0.17% hits;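 active = activation factor of 2 or more at 20 µM, a signal rise over negative controls twice the positive control's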
mIAP act: activators of mouse IAP, primary screen, biochemical, luminescence, uHTS; muIAP, CDP-Star luminescence, 30 min; hits give high values; 1 = vehicle-only enzyme signal, 0 = enzyme-free wells; activation factor at 10 µM; intestinal alkaline phosphatase [Mus musculus]; 330,000 compounds, 0.24% hits;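 active = activation factor of at least 2 at 20 µM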
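Assay system: mouse IAP enzyme; Reagent: CDP-Star chemiluminescent phosphatase substrate; Compound: DMSO-dissolved test compounds; Incubation: 30 min, room temperature; Technique: luminescence from enzymatic CDP-Star hydrolysis; Controls: DMSO-only wells and no-enzyme negative control.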
mIAP inh: inhibitors of mouse IAP, primary screen, biochemical, luminescence, uHTS. intestinal alkaline phosphatase [Mus musculus]. purified mouse IAP, CDP-Star luminescence, 30 min. inhibition, % at 10 µM. 330,000 compounds, 0.2% hits. AID 2806, 2010;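 active = inhibition of at least 40% at 10 µM in the primary screen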;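 note: plate controls were DMSO with enzyme for no effect and no enzyme wells for full effect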
hIAP block: human IAP inhibitors, primary screen, biochemical, luminescence, uHTS. Intestinal-type alkaline phosphatase (Homo sapiens), P09923. inhibition, % at 10 µM. AID 2544, 2010. 330,000 compounds, 0.12% hits. purified IAP, CDP-Star luminescence, 30 min;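 active = inhibition reaching a set limit with compound at 10 µM in the primary screen, cut at about 35% in these data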;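 note: plate controls were DMSO wells with enzyme for no effect and no-enzyme buffer wells for full effect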
Target sequence (P09923 whole entry, looked up): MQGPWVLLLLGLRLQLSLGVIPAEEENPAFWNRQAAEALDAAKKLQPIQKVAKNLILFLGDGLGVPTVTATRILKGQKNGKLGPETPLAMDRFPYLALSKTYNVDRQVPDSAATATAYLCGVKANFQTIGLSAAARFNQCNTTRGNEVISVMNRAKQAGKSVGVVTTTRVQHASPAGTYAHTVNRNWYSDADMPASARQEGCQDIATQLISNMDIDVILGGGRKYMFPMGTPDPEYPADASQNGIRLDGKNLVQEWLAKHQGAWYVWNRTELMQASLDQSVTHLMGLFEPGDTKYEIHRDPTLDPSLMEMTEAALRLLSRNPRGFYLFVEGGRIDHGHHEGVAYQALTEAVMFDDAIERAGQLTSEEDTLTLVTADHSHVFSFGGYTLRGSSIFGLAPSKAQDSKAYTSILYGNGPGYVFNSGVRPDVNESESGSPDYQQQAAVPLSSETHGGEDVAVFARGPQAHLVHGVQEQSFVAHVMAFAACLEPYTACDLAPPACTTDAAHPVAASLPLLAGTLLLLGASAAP
hIAP act: human IAP activators, primary screen, biochemical, luminescence, uHTS; activation factor at 10 µM; Intestinal-type alkaline phosphatase (Homo sapiens), P09923; 330,000 compounds, 0.16% hits; purified human IAP, CDP-Star luminescence, 30 min; hits give high values; 1 = vehicle-only enzyme, 0 = enzyme-free background;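 active = activation factor of the enzyme at least 2-fold when tested at 20 µM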
bIAP inh: bovine intestinal alkaline phosphatase inhibitors, primary screen, selectivity assay for TNAP inhibitor project, biochemical, bovine IAP, CDP-star luminescence; alkaline phosphatase, intestinal [Bos taurus]; AID 1019, 2008; 190,000 tested, under 10 active; inhibition, % at 20 µM; purified bovine IAP, 30 min;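 active = over 50% inhibition of intestinal alkaline phosphatase at 20 µM in the single-dose screen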
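Incubation: 30 min reaction at room temperature / Material: purified bovine intestinal alkaline phosphatase (IAP) enzyme / Input: enzyme at 1/65,000,000 dilution / Dosing: 20 µM single dose / Signal: CDP-star luminescence signal / Reagent: CDP-star chemiluminescent phosphatase substrate, 30 µM final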
mIAP inh conf: inhibitors of mouse IAP, confirmation, biochemical, luminescence, single concentration. shares compounds with mIAP inh. purified mouse IAP, CDP-Star luminescence, 30 min. inhibition, % at 10 µM. 11,000 compounds, 4.7% hits. AID 434971, 2010;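 active = inhibition of at least 40% at 10 µM in either of the two replicates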;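 note: plate controls were DMSO wells with enzyme for no effect and buffer wells lacking enzyme for full effect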
* = called active by the depositor; i = inactive; nt = not tested or not shown.

SMILES | bIAP act | mIAP act | mIAP inh | hIAP block | hIAP act | bIAP inh | mIAP inh conf
O=C(NCC1CCCO1)c1cccc(S(=O)(=O)Nc2ccc(F)cc2)c1 (stereo unspecified) | nt | 1 | -1 | 5 | 0.95 | nt | nt
COC(=O)c1ccc(NS(=O)(=O)c2ccc3[nH]c(=O)oc3c2)cc1 | nt | 0.3 | 70* | -11 | 1.1 | nt | 74*
Cc1ccc(NC(=O)COC(=O)Cc2ccsc2)c(C)c1 | 1 | 0.94 | 6 | -3 | 1 | -2 | nt
O=C(N/N=C\c1ccc([N+](=O)[O-])o1)c1cncc(Br)c1 | nt | 0.65 | 35 | 10 | 0.9 | nt | nt
Cc1ccccc1NC(=S)NCCSc1ccc(Cl)cc1 | 0.4 | 2 | -97 | -13 | 1.1 | nt | nt
O=C(CCN1C(=O)/C(=C/c2ccco2)SC1=S)Nc1ccc(C(=O)O)c(O)c1 | nt | 0.39 | 62* | -4 | 1 | nt | 78*
O=C1CC(c2ccco2)CC(O)=C1C=Nc1cc(Cl)ccc1O (stereo unspecified) | 1.4 | 0.36 | 64* | -68 | 1.7 | -42 | 70*
Cc1ccc(S(=O)(=O)N2CCC(C(=O)Nc3ccc(C(C)C)cc3)CC2)cc1 | nt | 6.6* | i | -5 | 1 | nt | -249
CCCc1ccc(OCc2ccc(C(=O)N3CCSCC3)o2)cc1 | nt | 0.99 | 1 | -3 | 1 | nt | nt
CCCOc1ccc(C(=O)NCC(c2ccco2)N(C)C)cc1OC (stereo unspecified) | 1 | 0.98 | 2 | 2 | 0.98 | -1 | nt
COc1cc(NC(=O)COC(C)=O)cc(OC)c1OC | 1.1 | 0.92 | 8 | 1 | 0.99 | -10 | nt
Cc1cc(NC(=O)Nc2cccc(Cl)c2)n(-c2ccccc2)n1 | nt | 3* | -204 | -86 | 1.9 | nt | -97
Cc1cc(C)cc(NC(=O)NCC2CCN(Cc3cc(C)ccc3C)CC2)c1 | nt | 3.6* | -256 | -61 | 1.6 | nt | -132
CC(=O)NCc1ccc(-c2csc(N)n2)s1 | 0.9 | 0.28 | 72* | 12 | 0.88 | 9 | 77*
c1ccc(-n2ncc3c2ncn2nnnc32)cc1 | 1.1 | 1 | -5 | -18 | 1.2 | -7 | nt
O=C(c1cc(NC(=O)C23CC4CC(CC(C4)C2)C3)cc(NC(=O)C23CC4CC(CC(C4)C2)C3)c1)N1CCCCC1 | 0.9 | 2.1* | -106 | 6 | 0.94 | 13 | -106
Cc1ccc(C)c(NC(=O)CCNS(=O)(=O)c2ccc3[nH]c(=O)oc3c2)c1 | nt | 0.3 | 70* | -4 | 1 | nt | 82*
O=C(NCC1CCN(Cc2ccccc2F)CC1)Nc1cccc(Br)c1 | nt | 3.3* | -226 | -39 | 1.4 | nt | -105
COc1ccc(OC)c(NC(=O)CCNS(=O)(=O)c2ccc3[nH]c(=O)oc3c2)c1 | nt | 0.53 | 47* | 23 | 0.77 | nt | 62*
CC(Sc1nc2ccccc2c(=O)n1CCc1ccc(S(N)(=O)=O)cc1)C(=O)NC(N)=O (stereo unspecified) | nt | 1.1 | -8 | -4 | 1 | nt | nt
COc1ccccc1/C=C/C=N/n1c(-c2ccco2)n[nH]c1=S | nt | 0.83 | 17 | -14 | 1.1 | nt | nt
COC(=O)c1ccc(NC(=O)Nc2cccc(F)c2)cc1 | 0.9 | 2.6* | -160 | -1 | 1 | 11 | -97
Cc1nn(C)c(C(=O)NC(=S)Nc2ccccc2Br)c1Cl | nt | 0.95 | 5 | 15 | 0.85 | nt | nt

Bioassay records as filed in PubChem BioAssay.
